{"source": "ChEMBL document CHEMBL4699542", "about": "“Design and synthesis of novel methoxypyridine-derived gamma-secretase modulators” (Bioorg Med Chem, 2020)", "key": {"Cytochrome P450 3A4": {"target": "Cytochrome P450 3A4 (Homo sapiens, UniProt P08684)", "sequence (P08684 whole entry)": "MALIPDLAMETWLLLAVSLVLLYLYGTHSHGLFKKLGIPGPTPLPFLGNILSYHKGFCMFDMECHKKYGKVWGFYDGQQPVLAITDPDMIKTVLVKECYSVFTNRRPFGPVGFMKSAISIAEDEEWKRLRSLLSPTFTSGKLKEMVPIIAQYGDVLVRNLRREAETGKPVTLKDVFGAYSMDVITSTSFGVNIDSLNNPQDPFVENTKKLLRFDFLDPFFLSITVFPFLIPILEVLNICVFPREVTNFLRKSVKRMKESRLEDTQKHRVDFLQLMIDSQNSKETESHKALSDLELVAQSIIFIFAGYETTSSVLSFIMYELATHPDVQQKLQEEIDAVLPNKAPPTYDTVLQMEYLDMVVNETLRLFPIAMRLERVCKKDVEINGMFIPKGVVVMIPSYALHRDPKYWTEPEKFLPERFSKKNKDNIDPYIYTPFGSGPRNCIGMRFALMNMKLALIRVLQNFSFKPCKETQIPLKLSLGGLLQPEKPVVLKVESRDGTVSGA", "experiment": "Inhibition of recombinant CYP3A4 (unknown origin) by fluorescence-based assay", "format": "ADME"}, "[1]": {"experiment": "Metabolic stability in mouse liver microsomes assessed as parent compound remaining at 1 uM incubated for 30 mins", "format": "ADME, Microsome", "conditions": "0.5 h", "how_it_was_run": "(§1)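 Test compound at 1 μM incubated 30 min with human, rat or mouse liver microsomes (1 mg/mL); parent remaining expressed as %.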"}, "[2]": {"target": "Voltage-gated inwardly rectifying potassium channel KCNH2 (Homo sapiens, UniProt Q12809)", "sequence (Q12809 whole entry)": "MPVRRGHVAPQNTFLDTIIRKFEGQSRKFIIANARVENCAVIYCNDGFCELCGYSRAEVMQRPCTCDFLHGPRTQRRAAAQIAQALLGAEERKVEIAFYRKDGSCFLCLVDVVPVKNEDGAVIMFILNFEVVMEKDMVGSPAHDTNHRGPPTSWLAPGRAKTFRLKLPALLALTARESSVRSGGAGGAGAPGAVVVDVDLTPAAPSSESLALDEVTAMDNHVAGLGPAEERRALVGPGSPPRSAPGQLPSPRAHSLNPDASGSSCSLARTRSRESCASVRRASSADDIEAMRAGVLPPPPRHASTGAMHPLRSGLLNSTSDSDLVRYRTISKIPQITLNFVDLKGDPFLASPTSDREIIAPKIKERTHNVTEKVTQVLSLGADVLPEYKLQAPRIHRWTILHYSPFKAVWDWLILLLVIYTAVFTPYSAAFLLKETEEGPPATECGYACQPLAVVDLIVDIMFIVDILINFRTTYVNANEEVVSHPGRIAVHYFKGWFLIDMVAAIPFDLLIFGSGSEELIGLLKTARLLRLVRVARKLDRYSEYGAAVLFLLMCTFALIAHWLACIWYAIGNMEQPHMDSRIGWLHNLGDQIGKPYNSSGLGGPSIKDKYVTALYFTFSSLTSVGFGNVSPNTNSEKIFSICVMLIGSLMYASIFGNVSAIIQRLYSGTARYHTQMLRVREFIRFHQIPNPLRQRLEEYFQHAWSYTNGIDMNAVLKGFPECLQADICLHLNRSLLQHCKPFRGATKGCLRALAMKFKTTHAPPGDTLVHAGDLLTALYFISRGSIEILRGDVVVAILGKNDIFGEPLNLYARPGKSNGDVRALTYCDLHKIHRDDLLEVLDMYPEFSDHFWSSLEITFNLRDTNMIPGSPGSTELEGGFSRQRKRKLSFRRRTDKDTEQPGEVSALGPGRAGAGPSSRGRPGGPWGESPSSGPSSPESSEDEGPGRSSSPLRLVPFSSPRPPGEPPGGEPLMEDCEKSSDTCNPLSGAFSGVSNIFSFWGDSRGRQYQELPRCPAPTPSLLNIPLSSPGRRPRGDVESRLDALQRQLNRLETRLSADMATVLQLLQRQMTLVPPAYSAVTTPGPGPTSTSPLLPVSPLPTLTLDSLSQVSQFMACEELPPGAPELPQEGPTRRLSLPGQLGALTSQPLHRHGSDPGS", "experiment": "Inhibition of human ERG expressed in HEK293 cells by patch clamp assay", "format": "cell-based"}, "[3]": {"experiment": "In vivo modulation of gamma secretase in transgenic J20 mouse overexpressing human APP assessed as reduction in plasma amyloid beta38 level at 25 mg/kg, po administered via gavage for 3 consecutive days and measured after 4 hrs post last dose on day 3 by meso scale discovery relative to control", "format": "functional", "set-up": "scale not given: the % may be the effect or the level left", "conditions": "time 3 day", "how_it_was_run": "(§2)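 Female J20 mice, 5–6 months old (n=5/dose), dosed orally at 25, 50 or 100 mg/kg or with vehicle (5% NMP/95% PEG300) for 3 consecutive days. Plasma was taken 4 h after the final dose. Aβ38/40/42 measured by Meso Scale multiplex immunoassay, with % reduction relative to vehicle. Mean ± SEM, ANOVA.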"}, "[4]": {"experiment": "Ratio of drug level in brain to plasma of transgenic J20 mouse overexpressing human APP at 50 mg/kg, po administered via gavage for 3 consecutive days and measured after 4 hrs post last dose on day 3 by HPLC-MS/MS analysis", "format": "ADME, organism-based", "conditions": "72 h, time 3 day", "how_it_was_run": "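Female J20 mice, 5–6 months old (n=5/dose), dosed by oral gavage once daily for 3 days in 5% NMP/95% PEG300 vehicle. Sacrificed 4 h after the day-3 dose. Plasma and brain drug levels measured by LC-MS/MS (LLOQ 1 ng/mL plasma, 5 ng/g brain). Ratio = brain level/plasma level.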"}, "[5]": {"experiment": "Drug metabolism in CD-1 mouse liver", "format": "ADME, tissue-based", "conditions": "read-out: Drug metabolism", "how_it_was_run": "as §1"}, "Mus musculus [6]": {"test_system": "Mus musculus", "experiment": "In vivo modulation of gamma secretase in po dosed transgenic J20 mouse overexpressing human APP assessed as reduction in plasma amyloid beta40 level administered via gavage for 3 consecutive days and measured after 4 hrs post last dose on day 3 by meso scale discovery", "format": "functional, organism-based", "conditions": "dose mg/kg 25-100, time 3.0 day", "how_it_was_run": "as §2"}, "[7]": {"experiment": "(§3) In vivo modulation of gamma secretase transgenic Tg2576 mouse overexpressing human APP harboring K595N/M596L Swedish double mutant assessed as reduction in brain amyloid beta42 level at 50 mg/kg, po administered via gavage for 14 consecutive days and measured after 4 hrs post last dose on day 14 by meso scale discovery relative to control", "format": "functional", "set-up": "scale not given: the % may be the effect or the level left", "conditions": "time 14 day", "how_it_was_run": "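Female Tg2576 mice, 5–6 months old (n=12/dose), dosed daily by oral gavage for 14 days with vehicle (5% NMP/95% PEG300) or 50 mg/kg test article. Killed 4 h post final dose; brain and plasma Aβ38/40/42 measured by Meso Scale multiplex (SECTOR Imager 6000). Percent reduction versus vehicle; mean ± SEM, ANOVA.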"}, "[8]": {"experiment": "AUClast in CD-1 mouse at 5 mg/kg, po administered as single dose measured up to 24 hrs", "format": "ADME, organism-based", "set-up": "route oral, dose 5 mg/kg, time <=24", "conditions": "in vivo", "how_it_was_run": "(§4)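 Male CD-1 mice, 6–8 weeks old, single dose by tail vein (1 mg/kg, 3% NMP/45% PEG300/12% ethanol/40% water) or oral gavage (5 mg/kg, 5% NMP/95% PEG300). Retro-orbital plasma sampled 0.083 (iv only) to 24 h, n=3/timepoint, and analysed by HPLC/MS/MS. Non-compartmental analysis. Half-life taken from the terminal phase using ≥3 non-zero points after Tmax.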"}, "[9]": {"experiment": "Drug level in plasma of transgenic Tg2576 mouse overexpressing human APP harboring K595N/M596L Swedish double mutant at 50 mg/kg, po administered via gavage for 14 consecutive days and measured after 4 hrs post last dose on day 14 by HPLC-MS/MS analysis", "format": "ADME, organism-based", "conditions": "time 14 day", "how_it_was_run": "(§5)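 Female Tg2576 mice, 5–6 months old, gavaged with 50 mg/kg daily for 14 days (vehicle 5% NMP/95% PEG300), n=12/dose. Plasma and brain collected 4 h after the last dose and analysed by LC-MS/MS. LLOQ was 1 ng/mL in plasma and 5 ng/g in brain.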"}, "[10]": {"experiment": "as §3, with “plasma” for “brain”, “beta40” for “beta42”", "format": "functional", "set-up": "scale not given: the % may be the effect or the level left", "conditions": "time 14 day", "how_it_was_run": "(§6)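 Female Tg2576 mice, 5–6 months old (n=12/dose), gavaged daily for 14 days with 50 mg/kg or vehicle (5% NMP/95% PEG300). Plasma and brain taken 4 h after the last dose. Aβ38/40/42 quantified by Meso Scale multiplex assay, with % reduction versus vehicle. Mean ± SEM, ANOVA.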"}, "[11]": {"experiment": "Drug level in brain of transgenic Tg2576 mouse overexpressing human APP harboring K595N/M596L Swedish double mutant at 50 mg/kg, po administered via gavage for 14 consecutive days and measured after 4 hrs post last dose on day 14 by HPLC-MS/MS analysis", "format": "ADME, organism-based", "conditions": "time 14 day, read-out: Ct", "how_it_was_run": "as §5"}, "Mus musculus [12]": {"test_system": "Mus musculus", "experiment": "In vivo modulation of gamma secretase in po dosed transgenic J20 mouse overexpressing human APP assessed as reduction in plasma amyloid beta42 level administered via gavage for 3 consecutive days and measured after 4 hrs post last dose on day 3 by meso scale discovery", "format": "functional, organism-based", "conditions": "dose mg/kg 25-100, time 3.0 day", "how_it_was_run": "as §2"}, "[13]": {"experiment": "as §3, with “beta40” for “beta42”", "format": "functional", "set-up": "scale not given: the % may be the effect or the level left", "conditions": "time 14 day", "how_it_was_run": "as §6"}, "[14]": {"experiment": "Ratio of drug level in brain to plasma of transgenic Tg2576 mouse overexpressing human APP harboring K595N/M596L Swedish double mutant at 50 mg/kg, po administered via gavage for 14 consecutive days and measured after 4 hrs post last dose on day 14 by HPLC-MS/MS analysis", "format": "ADME, organism-based", "conditions": "336 h, time 14 day", "how_it_was_run": "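Female Tg2576 mice, 5–6 months old (n=12/dose), given 50 mg/kg by oral gavage daily for 14 days in 5% NMP/95% PEG300. Sacrificed 4 h after the day-14 dose. Plasma and brain drug levels measured by LC-MS/MS (LLOQ 1 ng/mL plasma, 5 ng/g brain). Ratio = brain/plasma.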"}, "[15]": {"experiment": "as §3, with “plasma” for “brain”", "format": "functional", "set-up": "scale not given: the % may be the effect or the level left", "conditions": "time 14 day", "how_it_was_run": "as §6"}, "[16]": {"experiment": "Oral bioavailability in CD-1 mouse at 5 mg/kg administered as single dose measured up to 24 hrs", "format": "ADME, organism-based", "conditions": "in vivo", "how_it_was_run": "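CD-1 mouse PK after single iv (1 mg/kg) and oral gavage (5 mg/kg) dosing, with plasma sampled to 24 h (n=3/timepoint) and measured by HPLC/MS/MS. F(%) = (AUC0-inf po × Dose iv)/(AUC0-inf iv × Dose po) × 100.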"}, "[17]": {"experiment": "AUClast in CD-1 mouse at 1 mg/kg, iv administered as single dose measured up to 24 hrs", "format": "ADME, organism-based", "set-up": "route intravenous, dose 1 mg/kg, time <=24", "conditions": "in vivo", "how_it_was_run": "as §4"}, "[18]": {"experiment": "as §3, with “beta38” for “beta42”", "format": "functional", "set-up": "scale not given: the % may be the effect or the level left", "conditions": "time 14 day", "how_it_was_run": "as §6"}, "[19]": {"experiment": "Half life in CD-1 mouse at 1 mg/kg, iv administered as single dose measured up to 24 hrs", "format": "ADME, organism-based", "conditions": "CD-1, mouse, in vivo", "how_it_was_run": "as §4"}}}
{"smiles": "COc1nc(-c2csc(Nc3c4c(nn3CCF)CCCC4)n2)ccc1-n1cnc(C)c1", "values": [{"measurement": "IC50", "setting": "Cytochrome P450 3A4", "value": 1, "unit": "µM"}, {"measurement": "Stabilty", "setting": "[1]", "value": 100, "unit": "%"}, {"measurement": "IC50", "setting": "[2]", "value": 11.4, "unit": "µM"}, {"measurement": "Activity", "setting": "[3]", "value": 18, "unit": "%"}, {"measurement": "BPR", "setting": "[4]", "value": 0.42}, {"measurement": "metabolised", "setting": "[5]", "value": 60, "unit": "%"}]}
{"smiles": "CCn1nc2c(c1Nc1nc(-c3ccc(-n4cnc(C)c4)c(OC)n3)cs1)CCC2", "values": [{"measurement": "Activity", "setting": "Mus musculus [6]", "value": "Dose-dependent effect"}, {"measurement": "Activity", "setting": "[7]", "value": 23, "unit": "%"}, {"measurement": "AUClast", "setting": "[8]", "value": 1.205, "unit": "µg·h/mL"}, {"measurement": "concentration at 336 h", "setting": "[9]", "value": 1.13, "unit": "µg/mL"}, {"measurement": "Activity", "setting": "[10]", "value": 24, "unit": "%"}, {"measurement": "concentration at 336 h", "setting": "[11]", "value": 425, "unit": "ng/g"}, {"measurement": "Activity", "setting": "Mus musculus [12]", "value": "Dose-dependent effect"}, {"measurement": "Activity", "setting": "[13]", "value": 1, "unit": "%"}, {"measurement": "BPR", "setting": "[14]", "value": 0.374}, {"measurement": "Activity", "setting": "[15]", "value": 52, "unit": "%"}, {"measurement": "F", "setting": "[16]", "value": 66, "unit": "%"}, {"measurement": "Activity", "setting": "[3]", "value": 19, "unit": "%"}, {"measurement": "BPR", "setting": "[4]", "value": 0.38}, {"measurement": "AUClast", "setting": "[17]", "value": 0.376, "unit": "µg·h/mL"}, {"measurement": "Activity", "setting": "[18]", "value": 0, "unit": "%"}, {"measurement": "half-life", "setting": "[19]", "value": 42, "unit": "min"}]}
